# Most compounds without a hit are left out; they make up all but 2.7% or so of the library.
# PAFAH1B3 FP inh: PAFAH1B3 enzyme inhibitors, primary screen, biochemical, fluorescence polarization, human. inhibition, % at 3.39 µM. actives 0.28% (n = 340,000). Platelet-activating factor acetylhydrolase IB subunit alpha1 (Homo sapiens), Q15102. AID 492972, 2010. recombinant PAFAH1B3, FP-rhodamine probe;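 active = inhibition above the screen-wide average of all tested compounds plus 3 SD, cut at about 25% in these data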;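 also: 0% = enzyme with DMSO only and 100% = wells lacking PAFAH1B3 protein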
# RBBP9 inh: human RBBP9 inhibitors, primary screen, biochemical, fluorescence polarization, FP-Rh probe, HTS; actives 0.2% (n = 220,000); inhibition, % at 7.94 µM; recombinant RBBP9; AID 1515, 2009; Serine hydrolase RBBP9 (Homo sapiens), O75884;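 active = inhibition above the campaign mean of all tested compounds plus 3 SD, cut at about 14% in these data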;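 also: plate controls were DMSO wells with RBBP9 for no effect and wells lacking RBBP9 protein for full effect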
# Target sequence (O75884 whole entry, looked up): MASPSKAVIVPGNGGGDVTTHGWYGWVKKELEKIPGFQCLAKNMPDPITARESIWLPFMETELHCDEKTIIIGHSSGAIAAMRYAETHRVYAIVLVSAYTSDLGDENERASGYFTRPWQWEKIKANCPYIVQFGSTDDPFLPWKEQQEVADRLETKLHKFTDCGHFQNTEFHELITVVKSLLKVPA
#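 Material: RBBP9 protein. Amount: RBBP9 at 2.5 µM in dispensed solution, before mixing. Schedule: 30 min then 45 min, 25 °C. Medium: Tris buffer pH 8.0, NaCl, Pluronic. Measured by: fluorescence polarization. Measure: percent inhibition from mP, scaled between DMSO and no-protein wells. Replication: one well per compound.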
# PAFAH1B2 inh: PAFAH1B2 enzyme inhibitors, primary screen, biochemical, fluorescence polarization, human; Platelet-activating factor acetylhydrolase IB subunit alpha2 (Homo sapiens), P68402; recombinant PAFAH1B2, FP-rhodamine activity probe; inhibition, % at 3.39 µM; actives 1.2% (n = 340,000); AID 492953, 2010;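 active = inhibition above the mean of all tested compounds plus 3 SD, cut at about 24% in these data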;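 also: 0% = enzyme with DMSO and 100% = wells lacking PAFAH1B2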
# PAFAH2 FP inh: PAFAH2 enzyme inhibitors, primary screen, biochemical, fluorescence polarization, human | recombinant PAFAH2, FP-rhodamine activity probe | AID 492956, 2010 | Platelet-activating factor acetylhydrolase 2, cytoplasmic (Homo sapiens), Q99487 | inhibition, % at 3.39 µM | actives 0.99% (n = 340,000);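 active = inhibition above the mean over all tested compounds plus 3 SD, cut at about 30% in these data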;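 also: inhibitors block probe labeling of enzyme so polarization drops; 0% = enzyme with DMSO and 100% = wells lacking PAFAH2 protein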
# pPAFAH FP inh: pPAFAH enzyme inhibitors, primary screen, biochemical, fluorescence polarization, human; Platelet-activating factor acetylhydrolase (Homo sapiens), Q13093; recombinant pPAFAH, FP-rhodamine probe fluorescence polarization; inhibition, % at 3.39 µM; actives 1.5% (n = 330,000); AID 463082, 2010;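 active = inhibition above the mean inhibition across the screen plus 3 SD, cut at about 25% in these data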;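 also: inhibitors block binding of the rhodamine activity-based probe so polarization drops; 0% = enzyme with DMSO and 100% = wells lacking pPAFAH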
# Target sequence (Q13093 whole entry, looked up): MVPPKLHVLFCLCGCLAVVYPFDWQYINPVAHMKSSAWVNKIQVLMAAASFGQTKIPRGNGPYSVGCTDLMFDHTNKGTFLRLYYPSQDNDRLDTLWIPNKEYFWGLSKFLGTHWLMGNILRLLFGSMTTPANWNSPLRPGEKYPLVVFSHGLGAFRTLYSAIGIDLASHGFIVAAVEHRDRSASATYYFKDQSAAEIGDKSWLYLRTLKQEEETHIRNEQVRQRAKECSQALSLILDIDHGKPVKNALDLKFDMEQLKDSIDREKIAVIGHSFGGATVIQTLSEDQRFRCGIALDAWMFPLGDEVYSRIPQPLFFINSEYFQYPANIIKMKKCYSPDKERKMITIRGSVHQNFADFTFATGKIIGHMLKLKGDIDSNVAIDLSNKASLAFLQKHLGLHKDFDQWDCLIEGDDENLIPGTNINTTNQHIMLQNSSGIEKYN
# pPAFAH FP conf: pPAFAH (PLA2G7) enzyme inhibitors, confirmation, biochemical, fluorescence polarization, human; recombinant pPAFAH, FP-Rh probe fluorescence polarization; shares compounds with pPAFAH FP inh; inhibition, % at 3.39 µM; actives 72% (n = 2,300);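 active = mean inhibition of the triplicate above the hit cutoff set for the earlier primary screen, cut at about 25% in these data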;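 also: 0% = enzyme with DMSO and 100% = wells lacking pPAFAH enzyme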
# PAFAH2 confirm: PAFAH2 enzyme inhibitors, confirmation, biochemical, fluorescence polarization, human; shares compounds with PAFAH2 FP inh; recombinant PAFAH2, FP-rhodamine activity probe; inhibition, % at 3.39 µM; actives 65% (n = 2,300); AID 493030, 2011;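 active = mean inhibition over three repeats above a set limit taken from the earlier primary screen, cut at about 30% in these data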;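 also: inhibitor blocks binding of rhodamine activity probe so polarization falls; 0% = enzyme with DMSO and 100% = wells lacking PAFAH2 protein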
# An asterisk follows results filed as active; . = no result shown; ! = not active in a repeat.
SMILES,PAFAH1B3 FP inh,RBBP9 inh,PAFAH1B2 inh,PAFAH2 FP inh,pPAFAH FP inh,pPAFAH FP conf,others
CC(C)C/C(=N/O)c1c[nH]c2ccccc12,6,-6,1,-1,2,.,
CCCCCCNC(=O)N[C@H](Cc1ccc(O)cc1)C(=O)NCCC[C@H]1CN2C(=NC[C@H]2CCC)N1CC1CCC1,.,.,.,.,5,.,
O=C1NC(=O)N(c2ccccc2)C(=O)/C1=C\c1ccc([N+](=O)[O-])s1,.,-10,.,.,56*,46*,
CN(C)C1C(=O)C(C(N)=O)=C(O)C2(O)C(=O)C3=C(O)c4c(O)cccc4C(C)(O)C3CC12 (stereo unspecified),7,.,6,-9,36*,-1,
CN(C)[C@@H]1C(=O)C(C(N)=O)=C(O)[C@@]2(O)C(=O)C3=C(O)c4c(O)cccc4[C@@](C)(O)C3[C@H](O)C12 (stereo partly specified),26*!,.,31*!,47*!,64*,-3,
C[n+]1c(-c2ccccc2)c2cc(N)ccc2c2ccc(N)cc21,121*,.,87*,92*,68*,52*,
COC(=O)C1=C(c2cc3ccccc3o2)C[C@@H]2CC[C@H]1N2C(=O)N1CCC(C)CC1,0,.,1,-7,4,.,
COc1cc2c(cc1OC)-c1c(OC)c(OC)c(OC)c3ccnc(c13)C2=O,.,2,.,.,38*,19,
CC1=CC(=O)NP(=O)(Oc2ccc3ccccc3c2)N1 (stereo unspecified),6,-7,6,45*,4,.,PAFAH2 confirm=24
O=C(COC(=O)Cc1ccccc1)Nc1ncc(Cl)cc1Cl,4,-7,-2,0,35*,23,
COP(=S)(OC)Oc1ccc(Sc2ccc(OP(=S)(OC)OC)cc2)cc1,-2,.,-1,9,.,.,
Cn1cccc1/C=C1\C(=O)NC(=O)N(Cc2ccccc2)C1=O,10,-8,9,17,11,.,
COc1ccc2c3c1OC1[C@H](O)CCC4[C@@H](C2)N(C)CC[C@]314 (stereo partly specified),5,.,0,2,35*,2,
N/C(=N\N=C/c1ccc(-c2ccc(O)c(C(=O)O)c2)o1)N[N+](=O)[O-],30*,-6,11,12,50*,35*,
COc1ccc(N2C(=O)NC(=O)/C(=C\c3ccccc3[N+](=O)[O-])C2=O)cc1,1,-7,4,5,-4,.,
COc1ccc(OC)c(N2C(=O)NC(=O)/C(=C\c3ccc([N+](=O)[O-])s3)C2=O)c1,61*,-5,47*,54*,64*,69*,
C[C@@H]1C2C[C@@]34COC(=O)C3=CC=C[C@H]4[C@@]13C[C@H](c1ccoc1)O[C@@H]3O2,.,-5,.,.,-3,.,
CC(C)C12CN3CCN(CC(C3)/C1=N\O)C2,0,0,-2,4,1,.,
O=c1[nH]c(=S)n(C2CC2)c(O)c1/C=N/Nc1ccccc1,7,-9,10,10,8,.,
O=C(Cc1c[nH]c2ccccc12)NNCc1ccc(N(CCCl)CCCl)cc1,8,.,21,11,.,.,
CCOC(=O)Cc1csc(NC(=O)c2c(O)c3ccccc3n(CCC(C)C)c2=O)n1,-7,-10,-7,-15,1,.,
CCCN1CCC[C@H](c2cccc(O)c2)C1,6,.,-4,-2,-4,.,
CC(=O)N1CCN(c2ccc(N=Cc3c(O)n(-c4ccc(Cl)cc4)c(=O)[nH]c3=O)cc2)CC1,5,-8,6,-2,41*,17,
Cc1cc(C(=O)CS(=O)(=O)c2ccccc2)cc(C)c1OC(=O)N(C)C,6,-6,6,9,38*,4,
N#Cc1ccccc1Cn1cc(C(=O)c2ccco2)c2ccccc21,2,-10,-2,3,72*,77*,
SMILES,PAFAH1B3 FP inh,RBBP9 inh,PAFAH1B2 inh,PAFAH2 FP inh,pPAFAH FP inh,pPAFAH FP conf,others
CCCCN1C(=O)/C(=C/c2ccc(N(C)C)cc2)C(=O)N(Cc2ccco2)C1=O,-32,-13,-13,-24,36*,-1,
Cc1cccc(N2C(=O)NC(=O)/C(=C/c3cc4c(cc3[N+](=O)[O-])OCO4)C2=O)c1,2,3,1,17,42*,-1,
COc1cc(OC)c(C=O)c(OC(=O)N(C)C)c1,6,4,5,2,4,.,
O=C(N/N=C/c1c(O)n(C2CCCCC2)c(=S)[nH]c1=O)c1ccccc1,19,.,5,6,12,.,
COc1cccc(/C=C2\N=C(c3cncc(Br)c3)OC2=O)c1,4,-4,4,9,-2,.,
O=C(c1ccco1)c1cn(Cc2ccccc2Cl)c2ccccc12,9,-15,-2,-3,74*,76*,
NS(=O)(=O)c1ccc(-c2ccc(C=C3C(=O)NC(=O)NC3=O)o2)cc1,9,.,-1,3,0,.,
CCOc1ccc(N2C(=O)/C(=C/c3ccco3)C(=O)NC2=S)cc1,25,.,22,94*,16,.,PAFAH2 confirm=63*
C[C@]12CCC3C(CC[C@@H]4C[C@@H](O)CC[C@]34C)C1CC[C@@H]2O (stereo partly specified),5,.,3,6,.,.,
O=c1[nH]c(=S)n(-c2ccc(Br)cc2)c(O)c1C=Nc1ccc(N2CCOCC2)cc1,-1,-5,2,10,57*,33*,
CN1CCN(c2c(C#N)c(C(F)(F)F)nn2C)CC1,11,2,2,1,2,.,
Cn1cccc1/C=C1/C(=O)NC(=S)N(Cc2ccc(F)cc2)C1=O,3,-2,55*,44*,61*,45*,
O=[N+]([O-])c1ccc(NCc2ccccc2)c2nonc12,.,11,.,.,47*,41*,
CN1CCC(c2c[nH]c3ccccc23)C1 (stereo unspecified),8,12,7,8,44*,4,
O=C1NC(=O)C(=Cc2ccc(OCC(=O)N3CCOCC3)cc2)C(=O)N1,7,-9,-4,10,4,.,
CC(C)COc1ccc(C2(C#N)CC[N+](C)(C)CC2)cc1,-5,-7,0,7,0,.,
